Measurements reported in PMC4233149 (Clinical cancer research : an official journal of the …, 2014).
Marks after values point to notes of the source that are not given here.

Test: Phase I safety and tolerability, weekly
Assay type: in vivo, human
Summary of the method: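 Oral weekly dose escalation followed a 3+3 design (planned 90, 135, 200, 300mg, intermediate doses allowed), then a modified toxicity-probability-interval confirmation stage. A DLT was any drug-related CTCAE v3.0 ≥G4 hematological, ≥G3 febrile neutropenia or ≥G3 non-hematological toxicity. Safety visits, glucose, C-peptide and HbA1c monitoring followed a fixed schedule; AEs were graded by CTCAE v3.0.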

[1] = 200mg QW, G3, cycle 1, dose-limiting toxicity

## NC1(c2ccc(-c3nc4ccn5c(=O)[nH]nc5c4cc3-c3ccccc3)cc2)CCC1 [MK-2206]
200mg QW, G3, cycle 1
  Diarrhea, number of AEs: 0 (0)
  Dry skin, number of AEs: 0 (0)
  Dysgeusia, number of AEs: 0 (0)
  Fatigue, number of AEs: 0 (0)
  Nausea, number of AEs: 0 (0)
  Pruritus, number of AEs: 0 (0)
  Stomatitis, number of AEs: 0 (0)
  Vomiting, number of AEs: 0 (0)
[1]
  Dermatitis acneiform, number of AEs: 1^c (1)
  Rash (all rash terms collated), number of AEs: 3^c (3)
250mg QW, G1, all cycles
  Anorexia, number of AEs: 0 (0)
  Dermatitis acneiform, number of AEs: 0 (0)
  Diarrhea, number of AEs: 0 (0)
  Dysgeusia, number of AEs: 0 (0)
  Fatigue, number of AEs: 0 (0)
  Nausea, number of AEs: 0 (0)
  Pruritus, number of AEs: 0 (0)
  Stomatitis, number of AEs: 2
  Vomiting, number of AEs: 0 (0)
250mg QW, G1, cycle 1
  Anorexia, number of AEs: 0 (0)
  Dermatitis acneiform, number of AEs: 0 (0)
  Diarrhea, number of AEs: 0 (0)
  Dysgeusia, number of AEs: 0 (0)
  Fatigue, number of AEs: 0 (0)
  Nausea, number of AEs: 0 (0)
  Pruritus, number of AEs: 0 (0)
  Stomatitis, number of AEs: 1
  Vomiting, number of AEs: 0 (0)
250mg QW, G2, all cycles
  Anorexia, number of AEs: 0 (0)
  Dermatitis acneiform, number of AEs: 0 (0)
  Diarrhea, number of AEs: 0 (0)
  Dry skin, number of AEs: 0 (0)
  Dysgeusia, number of AEs: 0 (0)
  Fatigue, number of AEs: 0 (0)
  Nausea, number of AEs: 0 (0)
  Pruritus, number of AEs: 0 (0)
  Rash (all rash terms collated), number of AEs: 2
  Stomatitis, number of AEs: 0 (0)
  Vomiting, number of AEs: 0 (0)
250mg QW, G2, cycle 1
  Anorexia, number of AEs: 0 (0)
  Dermatitis acneiform, number of AEs: 0 (0)
  Diarrhea, number of AEs: 0 (0)
  Dry skin, number of AEs: 0 (0)
  Dysgeusia, number of AEs: 0 (0)
  Fatigue, number of AEs: 0 (0)
  Nausea, number of AEs: 0 (0)
  Pruritus, number of AEs: 0 (0)
  Rash (all rash terms collated), number of AEs: 1
  Stomatitis, number of AEs: 0 (0)
  Vomiting, number of AEs: 0 (0)
250mg QW, G3, all cycles
  Anorexia, number of AEs: 0 (0)
  Dermatitis acneiform, number of AEs: 0 (0)
  Diarrhea, number of AEs: 0 (0)
  Dry skin, number of AEs: 0 (0)
  Dysgeusia, number of AEs: 0 (0)
  Fatigue, number of AEs: 0 (0)
  Nausea, number of AEs: 0 (0)
  Pruritus, number of AEs: 0 (0)
  Rash (all rash terms collated), number of AEs: 2^c (2)
  Stomatitis, number of AEs: 0 (0)
  Vomiting, number of AEs: 0 (0)
250mg QW, G3, cycle 1
  Anorexia, number of AEs: 0 (0)
  Dermatitis acneiform, number of AEs: 0 (0)
  Diarrhea, number of AEs: 0 (0)
  Dry skin, number of AEs: 0 (0)
  Dysgeusia, number of AEs: 0 (0)
  Fatigue, number of AEs: 0 (0)
  Nausea, number of AEs: 0 (0)
  Pruritus, number of AEs: 0 (0)
  Stomatitis, number of AEs: 0 (0)
  Vomiting, number of AEs: 0 (0)
250mg QW, G3, cycle 1, dose-limiting toxicity
  Rash (all rash terms collated), number of AEs: 2^c (2)
300mg QW, G1, all cycles
  Anorexia, number of AEs: 0 (0)
  Dermatitis acneiform, number of AEs: 0 (0)
  Diarrhea, number of AEs: 0 (0)
  Dry skin, number of AEs: 0 (0)
  Dysgeusia, number of AEs: 1 (1)
  Fatigue, number of AEs: 1 (1)
  Nausea, number of AEs: 1 (1)
  Pruritus, number of AEs: 0 (0)
  Stomatitis, number of AEs: 0 (0)
  Vomiting, number of AEs: 0 (0)
300mg QW, G1, cycle 1
  Anorexia, number of AEs: 0 (0)
  Dermatitis acneiform, number of AEs: 0 (0)
  Diarrhea, number of AEs: 0 (0)
  Dry skin, number of AEs: 0 (0)
  Dysgeusia, number of AEs: 1 (1)
  Fatigue, number of AEs: 1 (1)
  Nausea, number of AEs: 1 (1)
  Pruritus, number of AEs: 0 (0)
  Stomatitis, number of AEs: 0 (0)
  Vomiting, number of AEs: 0 (0)
300mg QW, G2, all cycles
  Anorexia, number of AEs: 0 (0)
  Dermatitis acneiform, number of AEs: 0 (0)
  Diarrhea, number of AEs: 0 (0)
  Dry skin, number of AEs: 0 (0)
  Dysgeusia, number of AEs: 0 (0)
  Fatigue, number of AEs: 0 (0)
  Nausea, number of AEs: 0 (0)
  Pruritus, number of AEs: 0 (0)
  Rash (all rash terms collated), number of AEs: 2 (2)
  Stomatitis, number of AEs: 1 (1)
  Vomiting, number of AEs: 0 (0)
300mg QW, G2, cycle 1
  Anorexia, number of AEs: 0 (0)
  Dermatitis acneiform, number of AEs: 0 (0)
  Diarrhea, number of AEs: 0 (0)
  Dry skin, number of AEs: 0 (0)
  Dysgeusia, number of AEs: 0 (0)
  Fatigue, number of AEs: 0 (0)
  Nausea, number of AEs: 0 (0)
  Pruritus, number of AEs: 0 (0)
  Rash (all rash terms collated), number of AEs: 2 (2)
  Stomatitis, number of AEs: 1 (1)
  Vomiting, number of AEs: 0 (0)
300mg QW, G3, all cycles
  Anorexia, number of AEs: 0 (0)
  Dermatitis acneiform, number of AEs: 0 (0)
  Diarrhea, number of AEs: 0 (0)
  Dry skin, number of AEs: 0 (0)
  Dysgeusia, number of AEs: 0 (0)
  Fatigue, number of AEs: 0 (0)
  Nausea, number of AEs: 0 (0)
  Pruritus, number of AEs: 0 (0)
  Rash (all rash terms collated), number of AEs: 3^c (3)
  Stomatitis, number of AEs: 0 (0)
  Vomiting, number of AEs: 0 (0)
300mg QW, G3, cycle 1
  Anorexia, number of AEs: 0 (0)
  Dermatitis acneiform, number of AEs: 0 (0)
  Diarrhea, number of AEs: 0 (0)
  Dry skin, number of AEs: 0 (0)
  Dysgeusia, number of AEs: 0 (0)
  Fatigue, number of AEs: 0 (0)
  Nausea, number of AEs: 0 (0)
  Pruritus, number of AEs: 0 (0)
  Stomatitis, number of AEs: 0 (0)
  Vomiting, number of AEs: 0 (0)
300mg QW, G3, cycle 1, dose-limiting toxicity
  Rash (all rash terms collated), number of AEs: 3^c (3)
QW schedule, 4/33
  drug-related headaches, patients: 12.1%
  drug-related increased alanine aminotransferase levels, patients: 12.1%
  drug-related pruritus, patients: 12.1%
QW schedule, 4 patients with increase
  C-peptide level increase during first cycle (range): 65.7%-166.6
QW schedule, 5/33
  drug-related stomatitis, patients: 15.2%
QW schedule, 7/33
  drug-related decreased appetite, patients: 21.2%
QW schedule, 7 of 10 patients with DLTs
  time to full resolution of DLTs from onset: 1 to 2 weeks
QW schedule, 8/33
  drug-related vomiting, patients: 24.2%
QW schedule, 9/33
  drug-related diarrhea, patients: 27.3%
  drug-related nausea, patients: 27.3%
QW schedule, 14/33
  drug-related rash, patients: 42.4%
QW schedule, 15/33
  drug-related fatigue, patients: 45.5%
QW schedule, 19/33
  elevated blood glucose levels, patients: 57.6%
QW schedule, 22/33
  drug-related AEs, patients: 66.7%
QW schedule, all patients assessed
  post-cycle 1 HbA1c values: < 7%
QW schedule, following 1 cycle, 1/33
  G1 hyperglycemia, patients: 3.0%
QW schedule, of 10 patients with DLTs
  DLTs resolved with sequelae of dry skin: 3 patients
QW schedule, patients assessed
  patients with increased C-peptide levels during first cycle: 4 of 6
QW schedule, G3 rash, G3 complete atrioventricular block, G1 rash (n=1 each)
  patients who discontinued for drug-related AEs: Three
